In ChEMBL document CHEMBL4382201 (J Med Chem, 2018):
Converted amounts (≈) assume the structure as drawn. The source made the active and inactive calls. The calls are words filed in the database; no cut-off is given here.

What was measured:
[1] = test system: Panel NCI-60 (60 carcinoma cell lines); experiment: Growth inhibition of human NCI60 cells at 10 uM after 48 hrs by SRB assay relative to control; type: functional, cell-based
How it was run: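 NCI-60 one-dose screen: cells exposed to 10 µM for 48 h at 37 °C, 5% CO2, 100% humidity. Percent growth is given relative to the no-drug control and the time-zero cell count.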

dsDNA [2] = experiment: Induction of DNA-interstanded-cross-link formation in [32P]-labeled 49-mer duplex DNA (unknown origin) at 1 mM in absence of H2O2 after 16 hrs by PAGE relative to control; type: functional
How it was run: (§1)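 A 32P-labelled 49-mer, annealed with 1.5 equiv complement (65 °C for 3 min in 10 mM potassium phosphate pH 7, 100 mM NaCl, then slow cooling), was used at 1.0 µM before final dilution. Duplex was mixed with compound (final 1 mM), NaCl and potassium phosphate pH 8, with or without H2O2. Incubation 16 h at room temperature, formamide quench, then 20% denaturing PAGE.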

[3] = Solubility of the compound in 50% DMSO/PBS buffer at 10 mM pH 6 after 3 to 10 days by NMR analysis; type: physicochemical; conditions: pH 6, 10000 µM
K562 = experiment: Growth inhibition of human K562 cells after 48 hrs by SRB assay; type: functional; conditions: K562, 48 h
How it was run: (§2)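 NCI-60 five-dose screen at 100 µM, 10 µM, 1 µM, 100 nM and 10 nM. Incubation 48 h at 37 °C, 5% CO2, 100% humidity. Growth was expressed relative to the no-drug control and to the time-zero cell number, and GI50 was derived from these values.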

MDA-MB-468 [4] = experiment: Growth inhibition of human MDA-MB-468 cells after 48 hrs by […]; type: functional, cell-based; conditions: MDA-MB-468, 48 h
SK-OV-3 = experiment: Growth inhibition of human SKOV3 cells after 48 hrs by SRB assay; type: functional; conditions: SK-OV-3, 48 h; how it was run: as §2
[5] = Cytotoxicity against human CLL cells assessed as reduction in cell viability after 24 hrs; type: functional, cell-based
How it was run: (§3)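 Patient CLL lymphocytes isolated on Ficoll-Hypaque and held in RPMI 1640 with 10% autologous plasma at 1×10^7 cells/mL, fresh cells only. Cells were exposed to a concentration series for 24 h alongside time-matched untreated controls. Apoptosis was measured by annexin V-FITC/PI flow cytometry, at least 10,000 events per sample; each patient was analysed separately.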

Lymphocyte [6] = experiment: Induction of apoptosis in human CLL-derived lymphocytes up to 30000 nM after 24 hrs by Annexin V-FITC/propidium iodide-staining based flow cytometry; type: functional, cell-based; how it was run: as §3
MDA-MB-468 [7] = experiment: Growth inhibition of human MDA-MB-468 cells after 48 hrs by SRB assay; type: functional; conditions: MDA-MB-468, 48 h; how it was run: as §2
HOP-92 = experiment: Growth inhibition of human HOP92 cells after 48 hrs by SRB assay; type: functional; conditions: HOP-92, 48 h; how it was run: as §2
[8] = Chemical stability of the compound in 100 mM pH 7.4 PBS buffer assessed as compound remaining at 10 mM at room temperature after 2 days; type: physicochemical; conditions: read-out: Stability
How it was run: (§4)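 Compound at 10 mM in 100 mM PBS (pH 6.0 or 7.4, prepared in D2O), diluted 9:1 with DMSO-d6. Kept at room temperature for 3-10 days. The fraction of intact compound was followed by NMR.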

MDA-MB-468 [9] = experiment: Antitumor activity against human MDA-MB-468 cells xenografted in nude CD1 mouse assessed as tumor size of initial size at 1.5 mg/kg/day, ip measured after 7 weeks (reference value: 278 to 657%); type: functional
How it was run: (§5)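 Female athymic nude mice (35 days, 20-22 g) received 2 million MDA-MB-468 cells s.c. in the flank, suspended in 1:1 matrigel/DMEM. Mice with palpable tumours were given 1.5 mg/kg i.p. or vehicle, 11 mice per group. Tumour size was measured by caliper every 7 days and body weight was recorded regularly.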

[10] = Chemical stability of the compound in 90% DMSO/PBS buffer assessed as compound remaining at pH 6 in presence of GSH; type: physicochemical
How it was run: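 Compound and GSH at a 1:2 ratio in DMSO-d6/PBS 9:1, pH 6.0, at room temperature. Compound-only and GSH-only samples served as controls. Intact compound was monitored by NMR.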

[11] = Chemical stability of the compound in 100 mM pH 6 PBS buffer assessed as compound remaining at 10 mM at room temperature after 4 days; type: physicochemical; conditions: read-out: Stability; how it was run: as §4
[12] = Drug metabolism in DMSO-d6/PBS buffer assessed as 1-(2-hydroxyethyl)-5-(methoxycarbonyl)-1,2,3,4,5,7-hexahydrobenzo[g][1,3,6]thiadiazonin-9-ylboronic acid formation after 10 days in presence of GSH by IT-TOF mass analysis
[13] = Toxicity in CD1 mouse at 1.5 mg/kg/day, ip for 5 days per week measured after 3 months; type: organism-based; conditions: in vivo, 120 h
How it was run: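 Mice were dosed i.p. at 1.5 mg/kg per day, 5 days per week, over three months and observed for toxicity.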

[14] = Chemical stability of the compound in 100 mM pH 6 PBS buffer assessed as compound remaining at 10 mM at room temperature after 2 days; type: physicochemical; conditions: read-out: Stability; how it was run: as §4
HT-29 = experiment: Growth inhibition of human HT-29 cells after 48 hrs by SRB assay; type: functional; conditions: HT-29, 48 h; how it was run: as §2
[15] = Chemical stability of the compound in 50% DMSO/PBS buffer assessed as compound remaining at pH 6 in presence of GSH after 24 hrs; type: physicochemical; conditions: 50% DMSO/PBS buffer with GSH, read-out: Stability
How it was run: (§6)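 Compound with GSH in DMSO-d6/PBS buffer 1:1, pH 6. Intact compound was followed by NMR over 24-48 h.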

MCF7 = experiment: Growth inhibition of human MCF7 cells after 48 hrs by SRB assay; type: functional; conditions: MCF7, 48 h; how it was run: as §2
RPMI-8226 = experiment: Growth inhibition of human RPMI8226 cells after 48 hrs by SRB assay; type: functional; conditions: RPMI-8226, 48 h; how it was run: as §2
CCRF-CEM = experiment: Growth inhibition of human CCRF-CEM cells after 48 hrs by SRB assay; type: functional; how it was run: as §2
[16] = Drug metabolism in DMSO-d6/PBS buffer assessed as 1-(2-chloroethyl)-5-(methoxycarbonyl)-1,2,3,4,5,7-hexahydrobenzo[g][1,3,6]thiadiazonin-9-ylboronic acid formation after 10 days in presence of GSH by IT-TOF mass analysis
[17] = Solubility of the compound in PBS buffer at 10 mM at pH 7.4 by UV-based analysis; type: physicochemical
How it was run: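 Compound (10 mM DMSO stock) was diluted into pH 7.4 buffer (ethanolamine/KH2PO4/potassium acetate/KCl) to a final 5% DMSO. After sonication and 18 h agitation the mixture was filtered and scanned by UV at 230-800 nm. Solubility was calculated from calibration plots made in 20% acetonitrile buffer, in quadruplicate, with solubility standards on each plate.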

[18] = Drug metabolism in DMSO-d6/PBS buffer assessed as (S)-3-((2-amino-3-methoxy-3-oxopropylthio)methyl)-4-((2-chloroethyl)(2-hydroxyethyl)amino)phenylboronic acid formation after 10 days in presence of GSH by IT-TOF mass analysis
Lymphocyte [19] = experiment: Induction of apoptosis in human lymphocytes at 10 uM after 24 hrs by Annexin V-FITC/propidium iodide-staining based flow cytometry; type: cell-based
How it was run: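 Normal PBMCs from 3 donors were isolated on Ficoll and treated at 10 µM. Apoptosis was measured by annexin V-FITC/PI flow cytometry against time-matched untreated controls.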

[20] = Toxicity in CD1 mouse xenografted with human MDA-MB-468 cells assessed as body weight change at 1.5 mg/kg/day, ip measured after 7 weeks; type: organism-based; conditions: in vivo, 1176 h; how it was run: as §5
DNA [21] = experiment: Induction of DNA cross-linking activity in human CLL-derived lymphocytes assessed as increase in gammaH2AX formation at 10 uM after 24 hrs by flow cytometry; type: functional, cell-based
How it was run: (§7)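 Primary CLL lymphocytes from 3 patients were treated for 24 h at 10 µM or 1 µM, depending on compound. H2AX phosphorylation (% γH2AX) was measured by flow cytometry.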

IGROV-1 = experiment: Growth inhibition of human IGROV1 cells after 48 hrs by SRB assay; type: functional; conditions: IGROV-1, 48 h; how it was run: as §2
SNB-75 = experiment: Growth inhibition of human SNB75 cells after 48 hrs by SRB assay; type: functional; conditions: SNB-75, 48 h; how it was run: as §2
dsDNA [22] = experiment: Induction of DNA-interstanded-cross-link formation in [32P]-labeled 49-mer duplex DNA (unknown origin) at 1 mM in presence of H2O2 after 16 hrs by PAGE relative to control; type: functional; how it was run: as §1
[23] = Chemical stability of the compound in 100 mM pH 7 PBS buffer assessed as compound remaining at 10 mM at room temperature after 4 days; type: physicochemical; conditions: read-out: Stability; how it was run: as §4
Malme-3M = experiment: Growth inhibition of human MALME-3M cells after 48 hrs by SRB assay; type: functional; how it was run: as §2
SR = experiment: Growth inhibition of human SR cells after 48 hrs by SRB assay; type: functional; how it was run: as §2
[24] = Chemical stability of the compound in 50% DMSO/PBS buffer assessed as compound remaining at pH 6 in presence of GSH after 48 hrs; type: physicochemical; conditions: 50% DMSO/PBS buffer with GSH, read-out: Stability; how it was run: as §6
MOLT-4 = experiment: Growth inhibition of human MOLT4 cells after 48 hrs by SRB assay; type: functional; conditions: MOLT-4, 48 h; how it was run: as §2
DNA [25] = experiment: Induction of DNA cross-linking activity in human CLL-derived lymphocytes assessed as increase in gammaH2AX formation at 5 to 20 uM after 24 hrs by flow cytometry; type: functional, cell-based
How it was run: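 Primary CLL lymphocytes from 5 patients were treated at 5-20 µM for 24 h. γH2AX was quantified by flow cytometry.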

[26] = Drug level in DMSO-d6/PBS buffer treated with (3-(((2-Amino-3-methoxy-3-oxopropyl)thio)methyl)-4-(bis(2-chloroethyl)amino)phenyl)boronic Acid assessed as compound formation after 10 days in presence of GSH by IT-TOF mass analysis; type: physicochemical; conditions: 240 h
DNA [27] = experiment: Induction of DNA cross-linking activity in human CLL-derived lymphocytes assessed as increase in gammaH2AX formation at 1 uM after 24 hrs by flow cytometry; type: functional, cell-based; how it was run: as §7

Compound: COC(=O)C(CSCc1cc(B2OC(C)(C)C(C)(C)O2)ccc1N(CCCl)CCCl)NC(=O)OC(C)(C)C (stereo unspecified)
- growth inhibition (GI) [1]: inactive
- Activity (dsDNA [2]): < 5%

Compound: CCCCOC(=O)C(NC(=O)OC(C)(C)C)c1cn(Cc2cc(B3OC(C)(C)C(C)(C)O3)ccc2N(CCCl)CCCl)c2ccccc12 (stereo unspecified)
- growth inhibition (GI) [1]: inactive
- Activity (dsDNA [2]): < 5%

Compound: COC(=O)[C@H](N)CSCc1cc(B(O)O)ccc1N(CCCl)CCCl
- solubility [3]: Insoluble
- GI50 (K562): 3250 nM
- IC50 (MDA-MB-468 [4]): 3400 nM
- GI50 (SK-OV-3): 1460 nM
- IC50 [5]: 3 to 778 nM
- Activity (Lymphocyte [6]): Active
- GI50 (MDA-MB-468 [7]): 1490 nM
- GI50 (HOP-92): 560 nM
- remaining at 48 h, 10000 µM [8]: 92%
- Activity (MDA-MB-468 [9]): 58 - 178%
- Stability [10]: Stable
- remaining at 96 h, 10000 µM [11]: 85%
- Drug metabolism [12]: Metabolite detected
- Activity (dsDNA [2]): 1.5 to 15%
- Activity [13]: Non-Toxic
- remaining at 48 h, 10000 µM [14]: 92%
- GI50 (HT-29): 4030 nM
- remaining at 24 h [15]: 90%
- GI50 (MCF7): 720 nM
- GI50 (RPMI-8226): 2620 nM
- GI50 (CCRF-CEM): 540 nM
- Drug metabolism [16]: Metabolite detected
- solubility [17]: 231 µM (≈ 94.5 µg/mL)
- Drug metabolism [18]: Metabolite detected
- Activity (Lymphocyte [19]): Non-Toxic
- Activity [20]: Non-Toxic
- Activity (DNA [21]): Active
- GI50 (IGROV-1): 3320 nM
- GI50 (SNB-75): 850 nM
- Activity (dsDNA [22]): < 65%
- remaining at 96 h, 10000 µM [23]: 85%
- GI50 (Malme-3M): 2390 nM
- GI50 (SR): 280 nM
- remaining at 48 h [24]: 70%
- GI50 (MOLT-4): 600 nM

Compound: CC1(C)OB(c2ccc(CO)cc2)OC1(C)C
- Activity (DNA [25]): inactive

Compound: N[C@H](Cc1cn(Cc2cc(B(O)O)ccc2N(CCCl)CCCl)c2ccccc12)C(=O)O
- growth inhibition (GI) [1]: inactive
- Activity (dsDNA [2]): 1.5 to 15%
- Activity (dsDNA [22]): < 65%

Compound: COC(=O)C1CSCc2cc(B(O)O)ccc2N(CCO)CCN1 (stereo unspecified)
- Drug uptake [26]: Active

Compound: COc1cc(N(CCCl)CCCl)ccc1B1OC(C)(C)C(C)(C)O1
- IC50 (MDA-MB-468 [4]): 34400 nM
- Activity (dsDNA [2]): 8%
- solubility [17]: 50 µM (≈ 18.7 µg/mL)
- Activity (DNA [27]): Active
- Activity (Lymphocyte [19]): Non-Toxic
- Activity (dsDNA [22]): < 65%

Compound: N[C@H](CSCc1cc(B(O)O)ccc1N(CCO)CCCl)C(=O)O
- Drug uptake [26]: Active
